Assay results reported in ChEMBL document CHEMBL1137203, “Anti-AIDS agents. 60. Substituted 3'R,4'R-di-O-(-)-camphanoyl-2',2'-dimethyldihydropyrano[2,3-f]chromone (DCP) analogues as potent anti-HIV agents” (J Med Chem, 2004).
Where “and” joins values, the source holds several entries; their conditions need not be identical. Equal values may be shown once.

Assays:
[1] = tested on: Human immunodeficiency virus 3; experiment: Inhibitory concentration against HIV IIIB replication in H9 lymphocytes; type: functional, organism-based, human immunodeficiency virus type IIIB; conditions: Human immunodeficiency virus 1
[2] = Inhibitory concentration against HIV-I RTMDR1 in MT-4 cells; type: functional, cell-based, Human immunodeficiency virus 1; conditions: mt4
[3] = Effective concentration against HIV-I RTMDR1 in MT-4 cells; type: functional, cell-based, human immunodeficiency virus type i; conditions: mt4
Outline: (§1)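 MT4 cells (6 × 10⁵ cells/mL) were infected with diluted HIV-1 RTMDR1/MT2 stock (RT mutations L74V, M41L, V106A, T215Y) at MOI 0.001 TCID₅₀/cell. Compounds were added at various concentrations in RPMI 1640 with 10% FBS, then incubated at 37 °C in humidified CO₂. Medium containing compound was replenished on day 2. p24 in day-4 supernatants was measured by ELISA.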

[4] = Therapeutic index was determined; conditions: for selectivity ratio: read-out: TI
[5] = tested on: Human immunodeficiency virus 1; experiment: Effective concentration against HIV IIIB replication in H9 lymphocytes
[6] = Effective concentration against HIV-I RTMDR1 in MT-4 cells; NS=No suppression at 10 ug/ml; type: functional, cell-based, human immunodeficiency virus type i; conditions: mt4; outline: as §1

| SMILES | IC50 [1] | IC50 [2] | EC50 [3] | EC50 [5] | EC50 [6] | TI [4] | selectivity ratio [4] |
| --- | --- | --- | --- | --- | --- | --- | --- |
| CC(=O)O[C@@H]1[C@H](OC(=O)C23CCC(C)(C(=O)O2)C3(C)C)c2c(ccc3c(=O)cc(C)oc23)OC1(C)C (some centres not stated) | > 50 µM | > 40.2 µM | 2.2 µM | 2.29 µM | – | 18.2 | 21.9 |
| CC(C)c1cc(=O)c2ccc3c(c2o1)[C@@H](OC(=O)C12CCC(C)(C(=O)O1)C2(C)C)[C@@H](OC(=O)C12CCC(C)(C(=O)O1)C2(C)C)C(C)(C)O3 (some centres not stated) | 33.4 µM | > 15 µM | 0.14 µM | 0.07 µM | – | 483 | > 111 |
| CC(C)C(=O)O[C@@H]1[C@H](OC(=O)C23CCC(C)(C(=O)O2)C3(C)C)c2c(ccc3c(=O)cc(-c4ccccc4)oc23)OC1(C)C (some centres not stated) | > 42.5 µM | – | – | 1.68 µM | No suppression | – | 25.3 |
| CC1(C)Oc2ccc3c(=O)cc(-c4ccccc4)oc3c2[C@@H](OC(=O)C23CCC(C)(C(=O)O2)C3(C)C)[C@H]1OC(=O)C12CCC(C)(C(=O)O1)C2(C)C (some centres not stated) | > 35.8 µM | 12.2 µM | 0.17 µM | 0.12 µM | – | 71 | > 277 |
| CC(=O)O[C@@H]1[C@H](OC(=O)C23CCC(C)(C(=O)O2)C3(C)C)c2c(ccc3c(=O)cc(-c4ccccc4)oc23)OC1(C)C (some centres not stated) | > 44.6 µM | 6.25 µM | 4.46 µM | 2.24 µM | – | – | – |
| Cc1cc(=O)c2ccc3c(c2o1)[C@@H](OC(=O)C12CCC(C)(C(=O)O1)C2(C)C)[C@@H](OC(=O)C12CCC(C)(C(=O)O1)C2(C)C)C(C)(C)O3 (some centres not stated) | 27.3 µM | 11.8 µM | 0.19 µM | 0.0031 µM | – | 8600 | 62.5 |
| CC1(C)Oc2ccc3c(=O)c(-c4ccccc4)coc3c2[C@@H](OC(=O)C23CCC(C)(C(=O)O2)C3(C)C)[C@H]1OC(=O)C12CCC(C)(C(=O)O1)C2(C)C (some centres not stated) | > 35.8 µM | – | – | 1.54 µM | No suppression | – | 23.3 |
| CCOCc1cc(=O)c2ccc3c(c2o1)[C@@H](OC(=O)C12CCC(C)(C(=O)O1)C2(C)C)[C@@H](OC(=O)C12CCC(C)(C(=O)O1)C2(C)C)C(C)(C)O3 (some centres not stated) | 15.1 µM | > 12.5 µM | 0.37 µM | 0.1 µM | – | 151 | > 34 |
| CCOCc1cc(=O)c2ccc3c(c2o1)[C@@H](OC(=O)C12CCC(C)(C(=O)O1)C2(C)C)[C@@H](OC(=O)C(C)C)C(C)(C)O3 (some centres not stated) | > 43.9 µM | > 17.5 µM | 1.09 µM | 0.62 µM | – | – | – |
| CCc1cc(=O)c2ccc3c(c2o1)[C@@H](OC(=O)C12CCC(C)(C(=O)O1)C2(C)C)[C@@H](OC(=O)C(C)C)C(C)(C)O3 (some centres not stated) | > 46.3 µM | > 18.5 µM | 0.28 µM | 0.25 µM | – | 182 and > 66.7 | – |
| Cc1cc(=O)c2ccc3c(c2o1)[C@@H](OC(=O)C12CCC(C)(C(=O)O1)C2(C)C)[C@@H](OC(=O)CC(C)C)C(C)(C)O3 (some centres not stated) | > 32.2 µM | 13 µM | 0.59 µM | 0.0057 µM | – | – | – |
| CCCc1cc(=O)c2ccc3c(c2o1)[C@@H](OC(=O)C12CCC(C)(C(=O)O1)C2(C)C)[C@@H](OC(=O)C12CCC(C)(C(=O)O1)C2(C)C)C(C)(C)O3 (some centres not stated) | > 37.6 µM | 37.6 µM | 0.14 µM | 0.02 µM | – | – | – |
| Cc1cc(=O)oc2c3c(ccc12)OC(C)(C)[C@H](OC(=O)C12CCC(C)(C(=O)O1)C2(C)C)[C@@H]3OC(=O)C12CCC(C)(C(=O)O1)C2(C)C (some centres not stated) | > 39.3 µM | > 15.7 µM | 9.43 µM | 0.0059 µM | – | – | – |
| CCc1cc(=O)c2ccc3c(c2o1)[C@@H](OC(=O)C12CCC(C)(C(=O)O1)C2(C)C)[C@@H](OC(=O)C12CCC(C)(C(=O)O1)C2(C)C)C(C)(C)O3 (some centres not stated) | 37.2 µM | 43.1 µM | 0.06 µM | 0.00032 µM | – | – | – |

Second part, led by results:

| IC50 [1] | IC50 [2] | EC50 [3] | EC50 [5] | EC50 [6] | SMILES | TI [4] | selectivity ratio [4] |
| --- | --- | --- | --- | --- | --- | --- | --- |
| 40.7 µM | 17.1 µM | 0.3 µM | 0.88 µM | – | Cc1cc(=O)c2ccc3c(c2o1)[C@@H](OC(=O)C12CCC(C)(C(=O)O1)C2(C)C)[C@@H](OC(=O)C(C)C)C(C)(C)O3 (some centres not stated) | 56.3 | 46 |
| > 16.1 µM | > 16.1 µM | 12.1 µM | 0.04 µM | – | CC1(C)Oc2ccc3ccc(=O)oc3c2[C@@H](OC(=O)C23CCC(C)(C(=O)O2)C3(C)C)[C@H]1OC(=O)C12CCC(C)(C(=O)O1)C2(C)C (some centres not stated) | – | – |
| 35.4 µM | > 14.2 µM | 7.36 µM | 1.62 µM | – | CCc1cc(=O)c2cc(C(C)(C)C)c3c(c2o1)[C@@H](OC(=O)C12CCC(C)(C(=O)O1)C2(C)C)[C@@H](OC(=O)C12CCC(C)(C(=O)O1)C2(C)C)C(C)(C)O3 (some centres not stated) | – | – |
| 14.7 µM | 3.14 µM | 1.28 µM | 0.00099 µM | – | Cc1coc2c3c(ccc2c1=O)OC(C)(C)[C@H](OC(=O)C12CCC(C)(C(=O)O1)C2(C)C)[C@@H]3OC(=O)C12CCC(C)(C(=O)O1)C2(C)C (some centres not stated) | – | – |
| 11.3 µM | 4.72 µM | 0.31 µM | 0.007 µM | – | Cc1oc2c3c(ccc2c(=O)c1C)OC(C)(C)[C@H](OC(=O)C12CCC(C)(C(=O)O1)C2(C)C)[C@@H]3OC(=O)C12CCC(C)(C(=O)O1)C2(C)C (some centres not stated) | – | – |
| 14.2 µM | – | – | 0.0013 µM | No suppression | CC1(C)Oc2ccc3c(=O)ccoc3c2[C@@H](OC(=O)C23CCC(C)(C(=O)O2)C3(C)C)[C@H]1OC(=O)C12CCC(C)(C(=O)O1)C2(C)C (some centres not stated) | – | 11100 |
| 1870 µM | > 37.5 µM | 0.1 µM | 0.04 µM | – | Cc1cn([C@H]2C[C@H](N=[N+]=[N-])[C@@H](CO)O2)c(=O)[nH]c1=O [ZIDOVUDINE] | – | – |
